In publication PMC8776895 (British journal of pharmacology, 2021):
Positions of bridges follow the written chain, without caps; N, C: chain ends. Residues, ends and D or L forms follow the SMILES beside them. No end group written: not given here.

What was measured:
Type in all cases: cell-based
m-CTR:m-RAMP2 = molecular target: T1, m-CTR:m-RAMP2 (Mus musculus, UniProt Q60755+Q9WUP0, P10T); test: cAMP production, agonist concentration-response, transfected Cos7 cells; settings: SEM
T1 sequence (Q60755 42-496 isoform Q60755-2): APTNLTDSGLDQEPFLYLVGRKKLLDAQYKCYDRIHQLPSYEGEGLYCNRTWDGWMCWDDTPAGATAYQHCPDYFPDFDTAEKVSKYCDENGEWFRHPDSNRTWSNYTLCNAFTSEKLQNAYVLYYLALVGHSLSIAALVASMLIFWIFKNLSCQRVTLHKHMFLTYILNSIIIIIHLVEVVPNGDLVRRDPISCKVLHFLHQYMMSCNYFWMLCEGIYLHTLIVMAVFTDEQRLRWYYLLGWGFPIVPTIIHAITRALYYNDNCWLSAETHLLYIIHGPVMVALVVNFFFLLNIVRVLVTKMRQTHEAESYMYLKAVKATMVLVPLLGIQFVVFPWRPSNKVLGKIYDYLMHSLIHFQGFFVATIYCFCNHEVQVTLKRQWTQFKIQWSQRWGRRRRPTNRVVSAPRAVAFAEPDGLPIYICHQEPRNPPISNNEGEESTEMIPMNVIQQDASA
T1 sequence (Q9WUP0 45-189): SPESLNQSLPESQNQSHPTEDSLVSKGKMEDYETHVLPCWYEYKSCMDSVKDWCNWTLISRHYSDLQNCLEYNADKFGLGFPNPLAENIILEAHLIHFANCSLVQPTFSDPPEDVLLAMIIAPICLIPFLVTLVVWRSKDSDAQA

m-CTR:m-RAMP1 = molecular target: T2, m-CTR:m-RAMP1 (Mus musculus, UniProt Q60755+Q9WTJ5); test: as above; settings: for EC50: SEM
T2 sequence (Q60755 42-496 isoform Q60755-2 limits assumed): T1 sequence (Q60755 42-496 isoform Q60755-2)
T2 sequence (Q9WTJ5 27-148): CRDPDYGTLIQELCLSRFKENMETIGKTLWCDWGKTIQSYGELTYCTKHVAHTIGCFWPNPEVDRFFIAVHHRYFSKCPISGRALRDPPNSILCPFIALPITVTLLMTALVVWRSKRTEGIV

m-CLR:m-RAMP1 = m-CLR:m-RAMP1 (Mus musculus, UniProt Q9R1W5+Q9WTJ5); test: as above; settings: for EC50: SEM
Chain of m-CLR:m-RAMP1 (Q9R1W5 23-463, one chain of several): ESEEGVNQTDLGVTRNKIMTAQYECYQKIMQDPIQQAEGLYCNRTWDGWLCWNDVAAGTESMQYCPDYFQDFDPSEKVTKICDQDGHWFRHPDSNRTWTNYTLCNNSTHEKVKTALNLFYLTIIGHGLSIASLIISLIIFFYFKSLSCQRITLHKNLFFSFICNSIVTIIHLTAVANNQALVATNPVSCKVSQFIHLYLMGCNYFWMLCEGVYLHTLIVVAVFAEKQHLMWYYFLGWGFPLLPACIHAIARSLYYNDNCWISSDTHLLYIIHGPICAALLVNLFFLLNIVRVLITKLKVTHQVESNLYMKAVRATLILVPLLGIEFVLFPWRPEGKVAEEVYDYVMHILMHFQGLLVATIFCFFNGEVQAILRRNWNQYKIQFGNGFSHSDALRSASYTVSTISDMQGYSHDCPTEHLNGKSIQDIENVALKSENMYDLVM

[1] = molecular target: T3, m-CTR:pcDNA (m-CTR alone) (Mus musculus, UniProt Q60755); test: as above; settings: SEM
T3 sequence (Q60755 42-496 isoform Q60755-2 limits assumed): T1 sequence (Q60755 42-496 isoform Q60755-2)

m-CTR:m-RAMP3 = molecular target: T4, m-CTR:m-RAMP3 (Mus musculus, UniProt Q60755+Q9WUP1); test: as above; settings: for EC50: SEM; for fold increase in potency relative to m-CTR alone: m-CTR:m-RAMP3 versus m-CTR:pcDNA
T4 sequence (Q60755 42-496 isoform Q60755-2 limits assumed): T1 sequence (Q60755 42-496 isoform Q60755-2)
T4 sequence (Q9WUP1 23-147): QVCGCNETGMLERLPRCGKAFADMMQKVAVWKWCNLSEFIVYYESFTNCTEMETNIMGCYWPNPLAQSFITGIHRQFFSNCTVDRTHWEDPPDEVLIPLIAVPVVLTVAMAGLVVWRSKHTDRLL

m-CLR:m-RAMP3 [2] = molecular target: T5, m-CLR:m-RAMP3 (Mus musculus, UniProt Q9R1W5+Q9WUP1); test: as above; settings: SEM
T5 sequence (Q9R1W5 23-463, one chain of several): as the sequence (Q9R1W5 23-463, one chain of several) above
m-CLR:m-RAMP2 [3] = molecular target: T6, m-CLR:m-RAMP2 (Mus musculus, UniProt Q9R1W5+Q9WUP0, P10T); test: as above; settings: for EC50: SEM
T6 sequence (Q9R1W5 23-463, one chain of several): as the sequence (Q9R1W5 23-463, one chain of several) above
m-CLR:pcDNA = m-CLR:pcDNA (Mus musculus, UniProt Q9R1W5); test: cAMP production, agonist stimulation, Cos7 cells with m-CLR without RAMP; settings: concentrations as high as 10 μM
Chain of m-CLR:pcDNA (Q9R1W5 23-463): as the sequence (Q9R1W5 23-463, one chain of several) above
Method in brief: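 Mouse CLR was co-transfected 1:1 with empty pcDNA3.1(+) (no RAMP) into Cos-7 cells with polyethylenimine. Cells were seeded at 15,000–20,000/well, transfected 18–24 h later and used about 48 h after that. After 30 min in DMEM with 1 mM IBMX and 0.1% BSA, agonist peptides were applied for 15 min at 37 °C. Forskolin (100 µM final) served as positive control. cAMP was quantified by LANCE assay from a standard curve, in duplicate or triplicate.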

m-CLR:m-RAMP3 [4] = molecular target: T5, m-CLR:m-RAMP3; test: Antagonism of agonist-stimulated cAMP production, transfected Cos7 cells; settings: agonist m-AM, mean ± s.e.m., n = 5, SEM
m-CLR:m-RAMP2 [5] = molecular target: T6, m-CLR:m-RAMP2; test: as above

EC50 (m-CTR:m-RAMP2) [nM]	EC50 (m-CTR:m-RAMP1) [nM]	EC50 (m-CLR:m-RAMP1) [nM]	fold less potent than m/r-αCGRP (m-CLR:m-RAMP1; m-CLR:m-RAMP1, cAMP pEC50)	EC50 [1] [nM]	EC50 (m-CTR:m-RAMP3) [nM]	EC50 (m-CLR:m-RAMP3 [2]) [nM]	EC50 (m-CLR:m-RAMP2 [3]) [nM]	fold increase in potency relative to m-CTR alone (m-CTR:m-RAMP1; m-CTR:m-RAMP1 versus m-CTR:pcDNA)	fold increase in potency relative to m-CTR alone (m-CTR:m-RAMP3) [fold]	fold less potent than m-AM (m-CLR:m-RAMP2 [3]; m-CLR:m-RAMP2, cAMP pEC50)	cAMP response to stimulation (m-CLR:pcDNA)	pA2 (m-CLR:m-RAMP3 [4])	pA2 (m-CLR:m-RAMP2 [5]; agonist m-AM, m-CLR:m-RAMP2, mean ± s.e.m., n = 5, SEM)	fold more effective at m-CLR:m-RAMP2 over m-CLR:m-RAMP3 (m-CLR:m-RAMP2 [5]; from pA2, agonist m-AM)	Molecule
8.13	3.02	0.955	approximately 14 fold	12.3	1.66	0.776	3.72	–	–	–	–	–	–	–	CC(C)C[C@H](NC(=O)[C@H](CCCNC(=N)N)NC(=O)[C@H](Cc1c[nH]cn1)NC(=O)[C@H](CO)NC(=O)[C@H](CC(C)C)NC(=O)[C@H](CC(N)=O)NC(=O)[C@H](CCC(N)=O)NC(=O)[C@@H](NC(=O)[C@H](CCC(N)=O)NC(=O)[C@@H]1CSSC[C@H](NC(=O)CNC(=O)[C@@H](N)C(C)C)C(=O)N[C@@H](C(C)C)C(=O)N[C@@H](CC(C)C)C(=O)NCC(=O)N[C@@H]([C@@H](C)O)C(=O)N1)C(C)C)C(=O)N[C@@H](Cc1c[nH]c2ccccc12)C(=O)N[C@@H](CCC(N)=O)C(=O)N[C@@H](CC(C)C)C(=O)N[C@H](C(=O)N[C@@H](CCCNC(=N)N)C(=O)N1CCC[C@H]1C(=O)N[C@@H](C)C(=O)NCC(=O)N[C@@H](CCCNC(=N)N)C(=O)N[C@@H](CCCNC(=N)N)C(=O)N[C@@H](CC(=O)O)C(=O)N[C@@H](CO)C(=O)N[C@@H](C)C(=O)N1CCC[C@H]1C(=O)N[C@H](C(=O)N[C@@H](CC(=O)O)C(=O)N1CCC[C@H]1C(=O)N[C@@H](CO)C(=O)N[C@@H](CO)C(=O)N1CCC[C@H]1C(=O)N[C@@H](Cc1c[nH]cn1)C(=O)N[C@@H](CO)C(=O)N[C@@H](Cc1ccc(O)cc1)C(N)=O)C(C)C)C(C)C [m-AM2_40] (H-VGCVLGTCQVQNLSHRLWQLVRPAGRRDSAPVDPSSPHSY-NH2; disulfide 3-8; N-terminus assumed)
42.7	6.92	4.47	–	56.2	2.14	1.32	10.5	eight	26	~ seven	–	–	–	–	PHAQLLRVGCVLGTCQVQNLSHRLWQLVRPAGRRDSAPVDPSSPHSY-NH2 (disulfide 10-15) [m-AM2_47]
19.5	27.5	6.61	–	37.2	3.55	0.468	1.55	–	11	–	did not respond	–	–	–	YRQSMNQGSRSNGCRFGTCTFQKLAHQIYQLTDKDKDGMAPRNKISPQGY-NH2 (disulfide 14-19) [m-AM]
–	–	–	–	–	–	–	–	–	–	–	–	5.19 ± 0.21	5.71 ± 0.03	three	h-AM22-52: commonly used AM-receptor antagonist, purchased from Bachem
